Assay results from ChEMBL document CHEMBL1139318, “Tyrosinase inhibitory effects of 1,3-diphenylpropanes from Broussonetia kazinoki” (Bioorg Med Chem, 2009).

Columns and labels:
[1] = molecular target: T1, Tyrosinase (Agaricus bisporus, UniProt O42713); assay: Inhibition of mushroom tyrosinase by kinetic based assay; conditions: read-out: Ki(app)
T1 sequence (O42713 whole entry): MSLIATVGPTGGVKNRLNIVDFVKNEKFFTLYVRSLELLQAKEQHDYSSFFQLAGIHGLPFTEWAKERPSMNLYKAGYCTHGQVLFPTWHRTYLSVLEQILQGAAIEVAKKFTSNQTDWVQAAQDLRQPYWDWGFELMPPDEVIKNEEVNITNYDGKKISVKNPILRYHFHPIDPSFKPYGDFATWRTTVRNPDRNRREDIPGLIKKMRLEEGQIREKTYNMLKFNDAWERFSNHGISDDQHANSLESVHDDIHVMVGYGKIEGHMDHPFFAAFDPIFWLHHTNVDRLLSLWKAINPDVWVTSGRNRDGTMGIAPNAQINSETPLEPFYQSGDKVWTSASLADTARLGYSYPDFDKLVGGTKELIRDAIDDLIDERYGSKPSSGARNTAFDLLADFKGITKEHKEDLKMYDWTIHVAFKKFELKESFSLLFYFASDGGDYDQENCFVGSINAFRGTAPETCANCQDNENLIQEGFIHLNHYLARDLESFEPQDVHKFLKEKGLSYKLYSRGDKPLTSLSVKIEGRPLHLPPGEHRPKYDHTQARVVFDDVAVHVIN
Procedure, shortened: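 Time-dependent assay with L-tyrosine substrate in 0.25 M phosphate buffer (pH 6.8) at 30 °C. Activity was monitored continuously for 15 min, giving 20 points at 30 s intervals, at several inhibitor concentrations and fixed substrate. kobs came from the slow-binding equation or from ln(residual activity) versus preincubation time. k3, k4 and Kiapp came from kobs versus [I] by the Morrison–Walsh method, using nonlinear regression.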

[2] = molecular target: T1, Tyrosinase; assay: Inhibition of monophenolase activity of mushroom tyrosinase using as L-tyrosine substrate
Procedure, shortened: (§1)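 Mushroom tyrosinase (144 units) was added to 0.25 M phosphate buffer (pH 6.8) with substrate: L-tyrosine for monophenolase or L-DOPA for diphenolase. Substrate was added as 200 µL of a 2.7 mM L-tyrosine or 5.4 mM L-DOPA stock. Samples were 10 mM EtOH stocks. Dopachrome formation was read at 475 nm at 30 °C. Runs were triplicate, and IC50 came from a logistic curve fit.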

[3] = molecular target: T1, Tyrosinase; assay: Inhibition of monophenolase activity of mushroom tyrosinase using as L-tyrosine substrate by Lineweaver-Burke plot based kinetic assay
[4] = molecular target: T1, Tyrosinase; assay: Inhibition of diphenolase activity of mushroom tyrosinase using as L-DOPA substrate; procedure, shortened: as §1
[5] = molecular target: T1, Tyrosinase; assay: Inhibition of diphenolase activity of mushroom tyrosinase using as L-DOPA substrate by Lineweaver-Burke plot based kinetic assay
Procedure, shortened: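 Diphenolase kinetics used 0.25 M phosphate buffer (pH 6.8) at 30 °C, reading dopachrome at 475 nm. L-DOPA concentration was varied at several fixed inhibitor concentrations. Reciprocal velocity was plotted against 1/[L-DOPA] (Lineweaver–Burk), and inhibition type and Ki were read from the line pattern.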

Row | Ki [1] [µM] | IC50 [2] [µM] | Ki [3] [µM] | IC50 [4] [µM] | Ki [5] [µM] | Compound
1 | 0.181 | 0.96 | 0.41 | 1.7 | 0.77 | CC(C)=CCc1c(CCCc2ccc(O)cc2O)cc(O)c(O)c1CC=C(C)C [KAZINOL F]
2 |  | 15.5 | 10.8 | 22.8 | 11.2 | C=CC(C)(C)c1cc(CCCc2cc(O)c(O)c(CC=C(C)C)c2CC=C(C)C)c(O)cc1O [KAZINOL C]

More lines, now with the values behind:

Row | Compound | Ki [1] [µM] | IC50 [2] [µM] | Ki [3] [µM] | IC50 [4] [µM] | Ki [5] [µM]
3 | C=CC(C)(C)c1cc(CCCc2cc(O)c3c(c2CC=C(C)C)CCC(C)(C)O3)c(O)cc1O [KAZINOL D] |  | 165 |  | > 200 | 
4 | C=CC(C)(C)c1cc(CCCc2cc(O)c(O)c(CC3OC3(C)C)c2CC=C(C)C)c(O)cc1O (stereo not drawn) [KAZINOL S] | 0.87 | 17.9 | 9.12 | 26.9 | 15.6
5 | CC(C)=CCc1cc(CCCc2ccc(O)cc2O)ccc1O [BROUSSONIN C] | 0.0485 | 0.43 | 0.23 | 0.57 | 0.29
6 | C=CC(C)(C)c1cc(CCCc2cc(O)c3c(c2CC=C(C)C)CC(C(C)(C)O)O3)c(O)cc1O (stereo not drawn) [KAZINOL T] |  | 103 |  | > 200 | 
